Laboratory results taken from ChEMBL document CHEMBL4049460, “Trisubstituted Imidazoles with a Rigidized Hinge Binding Motif Act As Single Digit nM Inhibitors of Clinically Relevant EGFR L858R/T790M and L858R/T790M/C797S Mutants: An Example of Target Hopping” (J Med Chem, 2017).
Calls of active or inactive are those of the source. The rule behind the calls is not given here.

Key:
[1] = test system: Epidermal growth factor receptor (Homo sapiens), P00533 [L858R]; test: (§1) Inhibition of recombinant human N-terminally GST-His6 tagged EGFR L858R mutant (H672 to A1210 residues) C-terminal fragment harboring 3C cleavage site expressed in Baculovirus infected Sf9 cells assessed as residual activity at 1 uM in presence of [33-gamma]-ATP after 60 mins by scintillation counting method relative to control
[2] = organism: Homo sapiens; test: as §1, with “del 747-752/P753S” for “L858R”
[3] = test system: Epidermal growth factor receptor (Homo sapiens), P00533 [L858R,T790M]; test: as §1, with “T790M/L858R double” for “L858R”
[4] = test system: Epidermal growth factor receptor (Homo sapiens), P00533 [G719C]; test: as §1, with “G719C” for “L858R”
[5] = target: Receptor tyrosine-protein kinase erbB-2 (Homo sapiens) (UniProt P04626); test: as §1, with “recombinant wild-type” for “recombinant”, “ERBB2 (Q679” for “EGFR L858R mutant (H672”, “V1255” for “A1210”, “thrombin” for “3C”
Chain of Receptor tyrosine-protein kinase erbB-2 (Homo sapiens) (P04626 whole entry): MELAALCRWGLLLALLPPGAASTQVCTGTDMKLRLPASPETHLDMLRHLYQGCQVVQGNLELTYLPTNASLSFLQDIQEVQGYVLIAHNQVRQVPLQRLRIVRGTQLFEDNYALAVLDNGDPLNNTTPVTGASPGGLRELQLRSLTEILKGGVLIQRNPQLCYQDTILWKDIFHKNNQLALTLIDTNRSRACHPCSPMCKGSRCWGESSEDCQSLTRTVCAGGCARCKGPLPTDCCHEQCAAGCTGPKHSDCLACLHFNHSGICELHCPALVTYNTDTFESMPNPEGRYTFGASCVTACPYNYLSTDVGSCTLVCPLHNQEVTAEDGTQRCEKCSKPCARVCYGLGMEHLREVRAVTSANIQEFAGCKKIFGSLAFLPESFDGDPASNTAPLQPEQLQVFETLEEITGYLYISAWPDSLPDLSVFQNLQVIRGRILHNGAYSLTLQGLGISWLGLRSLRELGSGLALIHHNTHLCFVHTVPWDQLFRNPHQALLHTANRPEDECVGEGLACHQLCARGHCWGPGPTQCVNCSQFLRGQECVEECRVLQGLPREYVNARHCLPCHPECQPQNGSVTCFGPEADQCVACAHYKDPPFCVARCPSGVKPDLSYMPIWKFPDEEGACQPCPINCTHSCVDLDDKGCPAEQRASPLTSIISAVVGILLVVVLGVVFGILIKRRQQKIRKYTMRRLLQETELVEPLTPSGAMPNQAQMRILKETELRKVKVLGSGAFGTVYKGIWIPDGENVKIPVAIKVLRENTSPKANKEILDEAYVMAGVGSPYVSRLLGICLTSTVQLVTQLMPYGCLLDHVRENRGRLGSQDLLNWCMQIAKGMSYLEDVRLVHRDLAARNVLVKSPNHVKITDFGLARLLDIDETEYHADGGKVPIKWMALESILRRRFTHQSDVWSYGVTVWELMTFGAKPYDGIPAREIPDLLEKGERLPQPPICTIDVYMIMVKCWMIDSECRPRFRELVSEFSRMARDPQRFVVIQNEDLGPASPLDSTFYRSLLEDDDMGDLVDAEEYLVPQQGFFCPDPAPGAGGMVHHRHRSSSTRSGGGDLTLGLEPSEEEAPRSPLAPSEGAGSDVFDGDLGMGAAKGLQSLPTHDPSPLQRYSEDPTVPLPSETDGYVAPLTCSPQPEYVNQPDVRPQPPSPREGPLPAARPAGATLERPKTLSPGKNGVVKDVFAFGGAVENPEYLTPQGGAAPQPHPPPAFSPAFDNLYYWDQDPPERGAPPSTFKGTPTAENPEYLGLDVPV

[6] = test system: Epidermal growth factor receptor (Homo sapiens), P00533 [L861Q]; test: as §1, with “L861Q” for “L858R”
[7] = target: Mitogen-activated protein kinase 9 (Homo sapiens) (UniProt P45984); test: Inhibition of recombinant full-length human JNK2 (M1 to Y424 residues) expressed in Escherichia coli assessed as residual activity at 1 uM in presence of [33-gamma]-ATP after 60 mins by scintillation counting method relative to control
Chain of Mitogen-activated protein kinase 9 (Homo sapiens) (P45984 whole entry, looked up, the tested form may be a part): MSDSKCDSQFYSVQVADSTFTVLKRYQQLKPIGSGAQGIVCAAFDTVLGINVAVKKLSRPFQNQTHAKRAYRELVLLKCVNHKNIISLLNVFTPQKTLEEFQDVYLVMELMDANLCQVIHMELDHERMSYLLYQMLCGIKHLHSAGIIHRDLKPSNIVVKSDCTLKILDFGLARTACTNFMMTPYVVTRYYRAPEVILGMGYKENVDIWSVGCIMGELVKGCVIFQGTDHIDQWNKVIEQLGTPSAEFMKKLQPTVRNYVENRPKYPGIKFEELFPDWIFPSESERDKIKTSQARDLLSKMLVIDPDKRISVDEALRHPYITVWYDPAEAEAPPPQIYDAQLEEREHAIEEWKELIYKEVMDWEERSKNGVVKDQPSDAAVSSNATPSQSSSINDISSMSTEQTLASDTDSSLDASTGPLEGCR

[8] = organism: Homo sapiens; test: as §1, with “746-750 deletion” for “L858R”, “(M672” for “(H672”
[9] = target: T1, Epidermal growth factor receptor (Homo sapiens, UniProt P00533, L858R/T790M); test: Inhibition of recombinant human GST-tagged EGFR L858R/T790M double mutant cytoplasmic domain expressed in baculovirus expression system preincubated for 20 mins followed by addition of [33P]-ATP measured after 2 hrs by filter-binding method
[10] = target: Misshapen-like kinase 1 (Homo sapiens) (UniProt Q8N4C8); test: Inhibition of recombinant human N-terminally GST-HIS6 tagged MINK1 (M1 to E320 residues) harboring 3C-cleavage site expressed in Baculovirus infected Sf9 cells assessed as residual activity at 1 uM in presence of [33-gamma]-ATP after 60 mins by scintillation counting method relative to control
Chain of Misshapen-like kinase 1 (Homo sapiens) (Q8N4C8 whole entry, looked up, the tested form may be a part): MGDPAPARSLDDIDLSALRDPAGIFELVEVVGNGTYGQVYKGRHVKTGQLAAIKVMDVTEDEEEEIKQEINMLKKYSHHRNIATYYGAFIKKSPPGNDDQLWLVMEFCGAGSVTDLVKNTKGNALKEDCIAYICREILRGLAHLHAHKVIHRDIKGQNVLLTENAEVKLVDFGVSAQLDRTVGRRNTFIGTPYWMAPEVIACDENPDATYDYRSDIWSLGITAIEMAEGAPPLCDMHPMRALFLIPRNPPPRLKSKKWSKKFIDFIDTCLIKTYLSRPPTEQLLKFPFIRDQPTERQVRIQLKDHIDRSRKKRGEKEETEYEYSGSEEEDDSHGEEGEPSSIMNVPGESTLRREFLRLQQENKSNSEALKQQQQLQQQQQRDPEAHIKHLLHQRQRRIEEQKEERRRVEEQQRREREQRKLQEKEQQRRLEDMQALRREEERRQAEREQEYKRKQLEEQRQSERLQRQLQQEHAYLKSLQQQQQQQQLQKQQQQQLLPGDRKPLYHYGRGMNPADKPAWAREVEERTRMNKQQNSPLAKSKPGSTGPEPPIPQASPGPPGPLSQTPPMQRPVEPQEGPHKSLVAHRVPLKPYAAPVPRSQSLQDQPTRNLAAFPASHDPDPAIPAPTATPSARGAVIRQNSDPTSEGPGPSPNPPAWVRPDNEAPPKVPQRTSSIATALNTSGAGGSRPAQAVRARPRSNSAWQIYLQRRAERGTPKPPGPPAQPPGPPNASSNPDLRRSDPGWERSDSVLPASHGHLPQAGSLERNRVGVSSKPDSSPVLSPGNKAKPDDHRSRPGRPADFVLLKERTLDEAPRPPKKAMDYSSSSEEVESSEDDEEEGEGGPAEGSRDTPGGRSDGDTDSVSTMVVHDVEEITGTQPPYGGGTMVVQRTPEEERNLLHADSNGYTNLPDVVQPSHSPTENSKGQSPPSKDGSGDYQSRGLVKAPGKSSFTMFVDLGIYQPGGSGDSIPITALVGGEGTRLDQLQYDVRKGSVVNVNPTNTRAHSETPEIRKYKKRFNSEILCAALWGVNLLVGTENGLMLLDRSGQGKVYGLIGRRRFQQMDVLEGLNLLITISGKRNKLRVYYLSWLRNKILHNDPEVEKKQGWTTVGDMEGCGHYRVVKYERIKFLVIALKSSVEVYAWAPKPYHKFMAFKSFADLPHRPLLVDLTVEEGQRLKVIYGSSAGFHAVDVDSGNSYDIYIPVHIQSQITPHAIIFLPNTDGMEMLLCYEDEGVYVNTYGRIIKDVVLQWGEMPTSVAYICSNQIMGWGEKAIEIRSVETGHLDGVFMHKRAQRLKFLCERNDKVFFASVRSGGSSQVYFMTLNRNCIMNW

[11] = target: Epidermal growth factor receptor (Homo sapiens, UniProt P00533, T790M/C797S/L858R); test: Inhibition of recombinant human N-terminally GST-tagged EGFR L858R/T790M/C797S triple mutant expressed in baculovirus in Sf9 insect cells preincubated for 20 mins followed by addition of [33P]-ATP measured after 2 hrs by filter-binding method
[12] = target: MAP kinase-activated protein kinase 2 (Homo sapiens) (UniProt P49137); test: Inhibition of recombinant full-length human MAPKAPK2 (M1 to L370 residues) expressed in Baculovirus infected Sf9 cells assessed as residual activity at 1 uM in presence of [33-gamma]-ATP after 60 mins by scintillation counting method relative to control
Chain of MAP kinase-activated protein kinase 2 (Homo sapiens) (P49137 whole entry, looked up, the tested form may be a part): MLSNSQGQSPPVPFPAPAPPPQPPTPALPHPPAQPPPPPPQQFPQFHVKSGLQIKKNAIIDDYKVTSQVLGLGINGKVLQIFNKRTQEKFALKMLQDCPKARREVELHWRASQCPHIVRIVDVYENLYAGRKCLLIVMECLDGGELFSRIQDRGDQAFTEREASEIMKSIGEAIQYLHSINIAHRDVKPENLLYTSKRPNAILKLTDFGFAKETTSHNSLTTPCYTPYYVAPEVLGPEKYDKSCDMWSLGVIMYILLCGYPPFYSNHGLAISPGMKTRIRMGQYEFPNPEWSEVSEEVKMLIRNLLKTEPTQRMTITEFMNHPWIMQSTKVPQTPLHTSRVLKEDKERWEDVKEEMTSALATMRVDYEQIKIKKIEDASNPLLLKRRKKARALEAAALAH

[13] = target: Epidermal growth factor receptor (Homo sapiens, UniProt P00533, L858R); test: Binding affinity to human EGFR L858R mutant (669 to 1011 residues) expressed in bacterial system incubated for 1 hr
Summary of the method: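 Competition binding: compound's ability to displace an immobilized, active-site-directed ligand from the kinase, reported as Kd. Compound and kinase were combined and equilibrated 1 h without dilution before read-out.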

[14] = target: T2, Epidermal growth factor receptor (Homo sapiens, UniProt P00533); test: Binding affinity to wild-type human EGFR (669 to 1011 residues) expressed in bacterial system incubated for 1 hr; assay type: ADME
Summary of the method: (§2)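 Competition binding of inhibitor against an immobilized active-site-directed ligand; Kd read out. Compound and kinase combined and equilibrated for 1 h without dilution (study arm C).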

[15] = organism: Homo sapiens; test: Selectivity ratio of IC50 for EGFR L858R/T790M double mutant (unknown origin) to IC50 for wild-type EGFR (unknown origin)
[16] = test system: Epidermal growth factor receptor (Homo sapiens), P00533 [L858R,T790M]; test: Ratio of Kd for human EGFR L858R/T790M double mutant (669 to 1011 residues) after 1 hr to Kd for EGFR L858R/T790M double mutant (669 to 1011 residues) after 6 hrs
Summary of the method: (§3)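 Kd from competition with an immobilized active-site-directed ligand […]. Ratio compares 1 h compound–kinase equilibration against an arm with 6 h overall equilibration.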

[17] = target: Serine/threonine-protein kinase 26 (Homo sapiens) (UniProt Q9P289); test: Inhibition of recombinant full-length human MST4 (M1 to P416 residues) harboring thrombin cleavage site expressed in Baculovirus infected Sf9 cells assessed as residual activity at 1 uM in presence of [33-gamma]-ATP after 60 mins by scintillation counting method relative to control
Chain of Serine/threonine-protein kinase 26 (Homo sapiens) (Q9P289 2-416 limits assumed): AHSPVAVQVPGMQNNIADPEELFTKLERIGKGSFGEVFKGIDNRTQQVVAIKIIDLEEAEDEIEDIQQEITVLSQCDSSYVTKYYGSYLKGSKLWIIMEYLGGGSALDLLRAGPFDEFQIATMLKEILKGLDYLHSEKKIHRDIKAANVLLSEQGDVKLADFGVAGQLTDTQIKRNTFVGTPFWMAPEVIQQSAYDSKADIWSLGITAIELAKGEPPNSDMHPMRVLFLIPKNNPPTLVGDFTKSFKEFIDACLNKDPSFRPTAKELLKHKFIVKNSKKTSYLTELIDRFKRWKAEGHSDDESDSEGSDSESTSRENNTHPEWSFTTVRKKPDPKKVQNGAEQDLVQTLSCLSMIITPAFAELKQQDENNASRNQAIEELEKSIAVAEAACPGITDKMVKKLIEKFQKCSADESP

[18] = target: T1, Epidermal growth factor receptor; test: Binding affinity to human EGFR L858R/T790M double mutant (669 to 1011 residues) expressed in mammalian system incubated for 1 hr; summary of the method: as §2
[19] = target: Mitogen-activated protein kinase kinase kinase kinase 4 (Homo sapiens) (UniProt O95819); test: Inhibition of recombinant human N-terminally GST-His6 tagged MAP4K4 (A7 to W1320 residues) harboring 3C-cleavage site expressed in Baculovirus infected Sf9 cells assessed as residual activity at 1 uM in presence of [33-gamma]-ATP after 60 mins by scintillation counting method relative to control
[20] = target: T2, Epidermal growth factor receptor; test: Inhibition of recombinant human GST-tagged wild type EGFR ( 668 to 1210 residues) cytoplasmic domain expressed in baculovirus expression system preincubated for 20 mins followed by addition of [33P]-ATP measured after 2 hrs by filter-binding method; settings: read-out: IC50
[21] = target: T3, Mitogen-activated protein kinase 14 (Homo sapiens, UniProt Q16539); test: Inhibition of p38alpha MAPK (unknown origin) assessed as decrease in ATF2 phosphorylation at Thr69/71 at 1 uM after 1 hr by ELISA
T3 sequence (Q16539 whole entry, the tested form may be a part): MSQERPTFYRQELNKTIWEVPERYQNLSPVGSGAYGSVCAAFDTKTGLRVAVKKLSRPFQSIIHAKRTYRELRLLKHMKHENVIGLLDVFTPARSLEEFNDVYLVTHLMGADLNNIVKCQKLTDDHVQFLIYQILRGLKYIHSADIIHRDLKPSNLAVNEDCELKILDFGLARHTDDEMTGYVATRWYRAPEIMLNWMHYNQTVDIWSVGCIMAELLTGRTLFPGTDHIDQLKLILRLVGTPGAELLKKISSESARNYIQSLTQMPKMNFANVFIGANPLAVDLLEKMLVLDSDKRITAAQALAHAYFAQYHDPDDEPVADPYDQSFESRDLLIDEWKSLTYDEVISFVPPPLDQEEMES

[22] = target: T3, Mitogen-activated protein kinase 14; test: Inhibition of recombinant full-length human p38alpha MAPK (M1 to S360 residues) expressed in Escherichia coli at 1 uM in presence of [33-gamma]-ATP after 60 mins by scintillation counting method
[23] = test system: Epidermal growth factor receptor (Homo sapiens), P00533 [L858R]; test: Ratio of Kd for human EGFR L858R mutant (669 to 1011 residues) after 1 hr to Kd for human EGFR L858R mutant (669 to 1011 residues) after 6 hrs; summary of the method: as §3

C=CC(=O)Nc1cccc(-c2c[nH]c3nccc(-c4[nH]c(CCCO)nc4-c4ccc(F)cc4)c23)c1
Activity [1]: 6%
Activity [2]: 4%
Activity [3]: 21%
Activity [4]: 37%
Activity [5]: 17%
Activity [6]: 3%
Activity [7]: 37%
Activity [8]: 3%
IC50 [9]: 1.52 nM
Activity [10]: 5%
IC50 [11]: Not Active
Activity [12]: 48%
Kd [13]: 0.93 nM
Kd [14]: 2 nM
Ratio IC50 [15]: > 40
Ratio [16]: 3 to 5
Activity [17]: 47%
Kd [18]: 13 nM
Activity [19]: 1%
IC50 [20]: < 0.3 nM
IC50 [21]: 214 nM
inhibition [22]: Active
Ratio [23]: 3 to 5
